Laboratory results: ChEMBL document CHEMBL3102784, “Salicylanilide diethyl phosphates: synthesis, antimicrobial activity and cytotoxicity” (Bioorg Med Chem, 2014)
Converted amounts (≈) assume the structure as drawn. The source made the active and inactive calls. The rule behind the calls is not given here.

Columns and labels:
Candida albicans [1] = experiment: Antifungal activity against Candida albicans ATCC 44859 after 48 hrs by broth microdilution method; type: functional; conditions: ATCC 44859, 48 h
How it was run: (§1)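 Broth microdilution in RPMI 1640 with glutamine, fluconazole as reference. For yeasts, MIC is ≥80% growth reduction (IC80) versus control. For filamentous fungi, the value is expressed as IC50. Readings at 24 and 48 h.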

Pichia kudriavzevii [2] = experiment: Antifungal activity against Candida krusei E28 after 48 hrs by broth microdilution method; type: functional; conditions: E28, 48 h; how it was run: as §1
Lichtheimia corymbifera [3] = experiment: Antifungal activity against Absidia corymbifera 272 after 24 hrs by broth microdilution method; type: functional; conditions: Lichtheimia corymbifera, 272, 24 h; how it was run: as §1
Trichosporon asahii [4] = experiment: Antifungal activity against Trichosporon asahii 1188 after 48 hrs by broth microdilution method; type: functional; conditions: Trichosporon asahii, 1188, 48 h; how it was run: as §1
HepG2 = experiment: Cytotoxicity against human HepG2 cells after 24 hrs by CellTiter assay; type: cell-based; conditions: HepG2, 24 h
How it was run: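 HepG2 cells (passage 27–33) in MEM with 10% FBS, L-glutamine and NEAA, seeded at 1×10^4 per well. Treated next day with compounds at 0.1–100 µM (or 0.1–25 µmol/L), triplicates, <1% DMSO, for 24 h at 37 °C, 5% CO2. MTS reagent added for 2 h, absorbance read at 490 nm. IC50 taken against untreated (100%) and 10% DMSO (0%) controls.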

[5] = test system: Mycobacterium tuberculosis; experiment: Antimycobacterial activity against Mycobacterium tuberculosis H37Rv My 331/88 after 14 days; type: functional; conditions: H37Rv My 331/88, 336 h
How it was run: (§2)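 Micromethod MIC in Šula's semisynthetic medium at 37 °C. Compounds added in DMSO at 1000 down to 0.032 µmol/L. Isoniazid standard in sterile water at 0.5–250 µmol/L. Inocula: H37Rv 10^3, M. avium 10^5, M. kansasii 10^4. Read at 14 and 21 d, plus 7 d for M. kansasii.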

Staphylococcus aureus [6] = experiment: Antibacterial activity against methicillin-resistant Staphylococcus aureus H 5996/08 after 24 hrs by broth microdilution method; type: functional; conditions: H 5996/08, 24 h
How it was run: (§3)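 Broth microdilution in Mueller–Hinton broth, compounds dissolved in DMSO, tested over a dilution series from 500 downward. MIC taken as ≥95% growth reduction (IC95) versus drug-free control. Benzylpenicillin comparator. Readings at 24 and 48 h.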

[7] = test system: Mycobacterium tuberculosis; experiment: Antimycobacterial activity against Mycobacterium tuberculosis H37Rv My 331/88 after 21 days; type: functional; conditions: H37Rv My 331/88, 504 h; how it was run: as §2
Mycobacterium kansasii [8] = experiment: Antimycobacterial activity against Mycobacterium kansasii My 235/80 after 21 days; type: functional; conditions: My 235/80, 504 h; how it was run: as §2
Staphylococcus aureus [9] = experiment: Antibacterial activity against methicillin-resistant Staphylococcus aureus H 5996/08 after 48 hrs by broth microdilution method; type: functional; conditions: H 5996/08, 48 h; how it was run: as §3
Candida albicans [10] = experiment: Antifungal activity against Candida albicans ATCC 44859 after 24 hrs by broth microdilution method; type: functional; conditions: ATCC 44859, 24 h; how it was run: as §1
Mycobacterium kansasii [11] = experiment: Antimycobacterial activity against Mycobacterium kansasii My 235/80 after 14 days; type: functional; conditions: My 235/80, 336 h; how it was run: as §2
Mycobacterium avium [12] = experiment: Antimycobacterial activity against isoniazid, rifampicin, ethambutol and ofloxacin-resistant Mycobacterium avium My 330/88 after 21 days; type: functional; conditions: My 330/88, 504 h; how it was run: as §2
Candida tropicalis = experiment: Antifungal activity against Candida tropicalis 156 at 500 micromol/L after 24 to 48 hrs by broth microdilution method; type: functional, organism-based; how it was run: as §1
Pseudomonas aeruginosa = experiment: Antibacterial activity against Pseudomonas aeruginosa CCM 1961 at 500 micromol/L after 24 to 48 hrs by broth microdilution method; type: functional, organism-based; how it was run: as §3
Mycobacterium kansasii [13] = experiment: Antimycobacterial activity against Mycobacterium kansasii 6509/96 after 7 days; type: functional; conditions: 6509/96, 168 h; how it was run: as §2
Pichia kudriavzevii [14] = experiment: Antifungal activity against Candida krusei E28 after 24 hrs by broth microdilution method; type: functional; conditions: E28, 24 h; how it was run: as §1
Enterococcus sp. = experiment: Antibacterial activity against Enterococcus sp. J 14365/08 at 500 micromol/L after 24 to 48 hrs by broth microdilution method; type: functional, organism-based; how it was run: as §3
Mycobacterium kansasii [15] = experiment: Antimycobacterial activity against Mycobacterium kansasii My 235/80 after 7 days; type: functional; conditions: My 235/80, 168 h; how it was run: as §2
[16] = test system: Staphylococcus epidermidis; experiment: Antibacterial activity against Staphylococcus epidermidis H 6966/08 after 24 hrs by broth microdilution method; type: functional; conditions: H 6966/08, 24 h; how it was run: as §3
Escherichia coli = experiment: Antibacterial activity against Escherichia coli CCM 4517 at 500 micromol/L after 24 to 48 hrs by broth microdilution method; type: functional, organism-based; how it was run: as §3
Trichosporon asahii [17] = experiment: Antifungal activity against Trichosporon asahii 1188 after 24 hrs by broth microdilution method; type: functional; conditions: Trichosporon asahii, 1188, 24 h; how it was run: as §1
[18] = test system: Trichophyton mentagrophytes; experiment: Antifungal activity against Trichophyton mentagrophytes 445 after 120 hrs by broth microdilution method; type: functional; conditions: Trichophyton mentagrophytes, 445, 120 h
How it was run: (§4)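 Filamentous dermatophyte tested by broth microdilution in RPMI 1640 with glutamine, fluconazole as reference. Value expressed as IC50 relative to growth control. Read at 72 and 120 h.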

Klebsiella pneumoniae [19] = experiment: Antibacterial activity against Klebsiella pneumoniae D 11750/08 at 500 micromol/L after 24 to 48 hrs by broth microdilution method; type: functional, organism-based; how it was run: as §3
Lichtheimia corymbifera [20] = experiment: Antifungal activity against Absidia corymbifera 272 after 48 hrs by broth microdilution method; type: functional; conditions: Lichtheimia corymbifera, 272, 48 h; how it was run: as §1
Aspergillus fumigatus [21] = experiment: Antifungal activity against Aspergillus fumigatus 231 after 48 hrs by broth microdilution method; type: functional; conditions: Aspergillus fumigatus, 231, 48 h; how it was run: as §1
Staphylococcus aureus [22] = experiment: Antibacterial activity against Staphylococcus aureus CCM 4516/08 after 48 hrs by broth microdilution method; type: functional; conditions: CCM 4516/08, 48 h; how it was run: as §3
Nakaseomyces glabratus = experiment: Antifungal activity against Candida glabrata 20/I at 500 micromol/L after 24 to 48 hrs by broth microdilution method; type: functional, organism-based; how it was run: as §1
Mycobacterium kansasii [23] = experiment: Antimycobacterial activity against Mycobacterium kansasii 6509/96 after 14 days; type: functional; conditions: 6509/96, 336 h; how it was run: as §2
Mycobacterium avium [24] = experiment: Antimycobacterial activity against isoniazid, rifampicin, ethambutol and ofloxacin-resistant Mycobacterium avium My 330/88 after 14 days; type: functional; conditions: My 330/88, 336 h; how it was run: as §2
Aspergillus fumigatus [25] = experiment: Antifungal activity against Aspergillus fumigatus 231 after 24 hrs by broth microdilution method; type: functional; conditions: Aspergillus fumigatus, 231, 24 h; how it was run: as §1
Staphylococcus aureus [26] = experiment: Antibacterial activity against Staphylococcus aureus CCM 4516/08 after 24 hrs by broth microdilution method; type: functional; conditions: CCM 4516/08, 24 h; how it was run: as §3
Klebsiella pneumoniae [27] = experiment: Antibacterial activity against ESBL-positive Klebsiella pneumoniae J 14368/08 at 500 micromol/L after 24 to 48 hrs by broth microdilution method; type: functional, organism-based; how it was run: as §3
Mycobacterium kansasii [28] = experiment: Antimycobacterial activity against Mycobacterium kansasii 6509/96 after 21 days; type: functional; conditions: 6509/96, 504 h; how it was run: as §2
[29] = test system: Staphylococcus epidermidis; experiment: Antibacterial activity against Staphylococcus epidermidis H 6966/08 after 48 hrs by broth microdilution method; type: functional; conditions: H 6966/08, 48 h; how it was run: as §3
[30] = test system: Trichophyton mentagrophytes; experiment: Antifungal activity against Trichophyton mentagrophytes 445 after 72 hrs by broth microdilution method; type: functional; conditions: Trichophyton mentagrophytes, 445, 72 h; how it was run: as §4

SMILES	MIC80 (Candida albicans [1]) [µM]	MIC80 (Pichia kudriavzevii [2]) [µM]	MIC50 (Lichtheimia corymbifera [3]) [µM]	MIC80 (Trichosporon asahii [4]) [µM]	IC50 (HepG2) [µM]	MIC [5] [µM]	MIC95 (Staphylococcus aureus [6]) [µM]	MIC [7] [µM]	MIC (Mycobacterium kansasii [8]) [µM]	MIC95 (Staphylococcus aureus [9]) [µM]	MIC80 (Candida albicans [10]) [µM]	MIC (Mycobacterium kansasii [11]) [µM]	MIC (Mycobacterium avium [12]) [µM]	Activity (Candida tropicalis)	Activity (Pseudomonas aeruginosa)	MIC (Mycobacterium kansasii [13]) [µM]	MIC80 (Pichia kudriavzevii [14]) [µM]	Activity (Enterococcus sp.)	MIC (Mycobacterium kansasii [15]) [µM]	MIC95 [16] [µM]	other results
CCOP(=O)(OCC)Oc1ccc(Br)cc1C(=O)Nc1cccc(F)c1	> 500	> 500	> 500	> 500	5.54	8 (≈ 3.57 µg/mL)	250 (≈ 112 µg/mL)	8 (≈ 3.57 µg/mL)	16 (≈ 7.14 µg/mL)	250 (≈ 112 µg/mL)	> 500	16 (≈ 7.14 µg/mL)	32 (≈ 14.3 µg/mL)	inactive	inactive	8 (≈ 3.57 µg/mL)	> 500	inactive	8 (≈ 3.57 µg/mL)	250 (≈ 112 µg/mL)	Activity (Escherichia coli): inactive; MIC80 (Trichosporon asahii [17]): > 500 µM; MIC50 [18]: 62.5 µM (≈ 27.9 µg/mL); Activity (Klebsiella pneumoniae [19]): inactive; MIC50 (Lichtheimia corymbifera [20]): > 500 µM; MIC50 (Aspergillus fumigatus [21]): > 500 µM; MIC95 (Staphylococcus aureus [22]): 250 µM (≈ 112 µg/mL); Activity (Nakaseomyces glabratus): inactive; MIC (Mycobacterium kansasii [23]): 16 µM (≈ 7.14 µg/mL); MIC (Mycobacterium avium [24]): 32 µM (≈ 14.3 µg/mL); MIC50 (Aspergillus fumigatus [25]): > 500 µM; MIC95 (Staphylococcus aureus [26]): 125 µM (≈ 55.8 µg/mL); Activity (Klebsiella pneumoniae [27]): inactive; MIC (Mycobacterium kansasii [28]): 16 µM (≈ 7.14 µg/mL); MIC95 [29]: 250 µM (≈ 112 µg/mL); MIC50 [30]: 62.5 µM (≈ 27.9 µg/mL)
CCOP(=O)(OCC)Oc1ccc(Cl)cc1C(=O)Nc1ccc(C(F)(F)F)cc1	> 250	> 250	> 250	250 (≈ 113 µg/mL)	2.33	1 (≈ 0.452 µg/mL)	62.5 (≈ 28.2 µg/mL)	1 (≈ 0.452 µg/mL)	2 (≈ 0.904 µg/mL)	62.5 (≈ 28.2 µg/mL)	125 (≈ 56.5 µg/mL)	2 (≈ 0.904 µg/mL)	4 (≈ 1.81 µg/mL)	inactive	inactive	2 (≈ 0.904 µg/mL)	125 (≈ 56.5 µg/mL)	inactive	1 (≈ 0.452 µg/mL)	31.2 (≈ 14.1 µg/mL)	Activity (Escherichia coli): inactive; MIC80 (Trichosporon asahii [17]): 125 µM (≈ 56.5 µg/mL); MIC50 [18]: 31.2 µM (≈ 14.1 µg/mL); Activity (Klebsiella pneumoniae [19]): inactive; MIC50 (Lichtheimia corymbifera [20]): > 250 µM; MIC50 (Aspergillus fumigatus [21]): > 250 µM; MIC95 (Staphylococcus aureus [22]): 31.2 µM (≈ 14.1 µg/mL); Activity (Nakaseomyces glabratus): inactive; MIC (Mycobacterium kansasii [23]): 2 µM (≈ 0.904 µg/mL); MIC (Mycobacterium avium [24]): 4 µM (≈ 1.81 µg/mL); MIC50 (Aspergillus fumigatus [25]): > 250 µM; MIC95 (Staphylococcus aureus [26]): 31.2 µM (≈ 14.1 µg/mL); Activity (Klebsiella pneumoniae [27]): inactive; MIC (Mycobacterium kansasii [28]): 2 µM (≈ 0.904 µg/mL); MIC95 [29]: 31.2 µM (≈ 14.1 µg/mL); MIC50 [30]: 31.2 µM (≈ 14.1 µg/mL)
CCOP(=O)(OCC)Oc1ccc(Br)cc1C(=O)Nc1ccc(F)cc1	> 500	> 500	> 500	> 500	7.4	8 (≈ 3.57 µg/mL)	500 (≈ 223 µg/mL)	8 (≈ 3.57 µg/mL)	16 (≈ 7.14 µg/mL)	500 (≈ 223 µg/mL)	> 500	16 (≈ 7.14 µg/mL)	32 (≈ 14.3 µg/mL)	inactive	inactive	8 (≈ 3.57 µg/mL)	> 500	inactive	8 (≈ 3.57 µg/mL)	> 500	Activity (Escherichia coli): inactive; MIC80 (Trichosporon asahii [17]): > 500 µM; MIC50 [18]: 500 µM (≈ 223 µg/mL); Activity (Klebsiella pneumoniae [19]): inactive; MIC50 (Lichtheimia corymbifera [20]): > 500 µM; MIC50 (Aspergillus fumigatus [21]): > 500 µM; MIC95 (Staphylococcus aureus [22]): > 500 µM; Activity (Nakaseomyces glabratus): inactive; MIC (Mycobacterium kansasii [23]): 8 µM (≈ 3.57 µg/mL); MIC (Mycobacterium avium [24]): 32 µM (≈ 14.3 µg/mL); MIC50 (Aspergillus fumigatus [25]): > 500 µM; MIC95 (Staphylococcus aureus [26]): > 500 µM; Activity (Klebsiella pneumoniae [27]): inactive; MIC (Mycobacterium kansasii [28]): 16 µM (≈ 7.14 µg/mL); MIC95 [29]: > 500 µM; MIC50 [30]: 500 µM (≈ 223 µg/mL)
